Measurements as given in ChEMBL document CHEMBL5303300, “EUbOPEN Chemogenomics Library - Multiplex” (2023).
Values joined by “and” are separate entries in the source; they are usually repeats but may differ in a detail not shown here. Equal entries are not always repeated.

Columns and labels:
Fibroblast = test: Multiplex assay against human fibroblast; type: toxicity, cell-based; details: number of replicates 2
Procedure, shortened: (§1)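 Phenotypes for tubulin, mitochondrial mass and membrane permeability are expressed as per cents of healthy-nucleus cells. Cells were stained live at seeding with Hoechst33342, BioTracker Green Microtubule Cytoskeleton Dye, MitoTracker Red and Annexin V Alexa Fluor 680, then imaged after compound addition on a CQ1 microscope at 37°C and 5% CO2. Machine-learning gating in CellPathfinder separated Hoechst high-intensity objects from normal cells, divided normal cells by nuclear state (healthy, pyknosed, fragmented) and divided pyknosed cells into mitotic or apoptotic.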

HEK-293T = test: Multiplex assay against HEK293T; type: toxicity, cell-based; details: human, number of replicates 2; procedure, shortened: as §1
[1] = 12 h, 1 µM, compound concentration 1 uM
[2] = 12 h, 10 µM, compound concentration 10 uM
[3] = 24 h, 1 µM, compound concentration 1 uM
[4] = 24 h, 10 µM, compound concentration 10 uM
[5] = 48 h, 1 µM, compound concentration 1 uM
[6] = 48 h, 10 µM, compound concentration 10 uM

CC(C)c1cc(-c2ccc(F)c3ccccc23)nc(N)n1
Population Apoptotic (%) (Fibroblast; [1]): 33% | Population Fragmented Nuclei (%) (Fibroblast; [1]): 14% and 15% | Population Healthy Nuclei (%) (Fibroblast; [1]): 70% and 65% | Population Hoechst High Intensity Objects (%) (Fibroblast; [1]): 1% and 0% | Population Membrane Permeable-Phenotype (%) (Fibroblast; [1]): 5% and 8% | Population Mitochondria Different-Phenotype (%) (Fibroblast; [1]): 0% and 3% | Population Mitotic Cells (%) (Fibroblast; [1]): 66% | Population Normal (%) (Fibroblast; [1]): 98% and 100% | Population Pyknosed Nuclei (%) (Fibroblast; [1]): 15% and 18% | Population Tubulin-Different-Phenotype (%) (Fibroblast; [1]): 16% and 14% | Total Cell Count (Fibroblast; [1]): 161 and 144 | Population Apoptotic (%) (Fibroblast; [2]): 38% | Population Fragmented Nuclei (%) (Fibroblast; [2]): 11% and 16% | Population Healthy Nuclei (%) (Fibroblast; [2]): 75% and 71% | Population Hoechst High Intensity Objects (%) (Fibroblast; [2]): 0% | Population Membrane Permeable-Phenotype (%) (Fibroblast; [2]): 7% | Population Mitochondria Different-Phenotype (%) (Fibroblast; [2]): 0% and 2% | Population Mitotic Cells (%) (Fibroblast; [2]): 61% | Population Normal (%) (Fibroblast; [2]): 100% | Population Pyknosed Nuclei (%) (Fibroblast; [2]): 12% | Population Tubulin-Different-Phenotype (%) (Fibroblast; [2]): 12% | Total Cell Count (Fibroblast; [2]): 140 and 174 | Population Apoptotic (%) (Fibroblast; [3]): 47% and 40% | Population Fragmented Nuclei (%) (Fibroblast; [3]): 14% and 15% | Population Healthy Nuclei (%) (Fibroblast; [3]): 71% and 67% | Population Hoechst High Intensity Objects (%) (Fibroblast; [3]): 0% | Population Membrane Permeable-Phenotype (%) (Fibroblast; [3]): 4% and 8% | Population Mitochondria Different-Phenotype (%) (Fibroblast; [3]): 0% and 1% | Population Mitotic Cells (%) (Fibroblast; [3]): 52% and 60% | Population Normal (%) (Fibroblast; [3]): 100% | Population Pyknosed Nuclei (%) (Fibroblast; [3]): 13% and 17% | Population Tubulin-Different-Phenotype (%) (Fibroblast; [3]): 17% and 12% | Total Cell Count (Fibroblast; [3]): 157 and 140 | Population Apoptotic (%) (Fibroblast; [4]): 75% and 46% | Population Fragmented Nuclei (%) (Fibroblast; [4]): 9% and 14% | Population Healthy Nuclei (%) (Fibroblast; [4]): 84% and 76% | Population Hoechst High Intensity Objects (%) (Fibroblast; [4]): 0% | Population Membrane Permeable-Phenotype (%) (Fibroblast; [4]): 5% and 1% | Population Mitochondria Different-Phenotype (%) (Fibroblast; [4]): 0% and 3% | Population Mitotic Cells (%) (Fibroblast; [4]): 25% and 53% | Population Normal (%) (Fibroblast; [4]): 99% and 100% | Population Pyknosed Nuclei (%) (Fibroblast; [4]): 5% and 8% | Population Tubulin-Different-Phenotype (%) (Fibroblast; [4]): 11% and 8% | Total Cell Count (Fibroblast; [4]): 135 and 171 | Population Apoptotic (%) (Fibroblast; [5]): 65% and 57% | Population Fragmented Nuclei (%) (Fibroblast; [5]): 16% and 13% | Population Healthy Nuclei (%) (Fibroblast; [5]): 69% and 71% | Population Hoechst High Intensity Objects (%) (Fibroblast; [5]): 0% | Population Membrane Permeable-Phenotype (%) (Fibroblast; [5]): 4% and 7% | Population Mitochondria Different-Phenotype (%) (Fibroblast; [5]): 0% | Population Mitotic Cells (%) (Fibroblast; [5]): 34% and 42% | Population Normal (%) (Fibroblast; [5]): 100% and 99% | Population Pyknosed Nuclei (%) (Fibroblast; [5]): 13% and 14% | Population Tubulin-Different-Phenotype (%) (Fibroblast; [5]): 14% and 7% | Total Cell Count (Fibroblast; [5]): 173 and 142 | Population Apoptotic (%) (Fibroblast; [6]): 100% and 54% | Population Fragmented Nuclei (%) (Fibroblast; [6]): 13% and 14% | Population Healthy Nuclei (%) (Fibroblast; [6]): 82% and 79% | Population Hoechst High Intensity Objects (%) (Fibroblast; [6]): 0% | Population Membrane Permeable-Phenotype (%) (Fibroblast; [6]): 3% and 1% | Population Mitochondria Different-Phenotype (%) (Fibroblast; [6]): 0% | Population Normal (%) (Fibroblast; [6]): 100% | Population Pyknosed Nuclei (%) (Fibroblast; [6]): 3% and 6% | Population Tubulin-Different-Phenotype (%) (Fibroblast; [6]): 7% and 5% | Total Cell Count (Fibroblast; [6]): 152 and 175 | Population Apoptotic (%) (HEK-293T; [1]): 45% and 56% | Population Fragmented Nuclei (%) (HEK-293T; [1]): 3% | Population Healthy Nuclei (%) (HEK-293T; [1]): 88% and 87% | Population Hoechst High Intensity Objects (%) (HEK-293T; [1]): 5% | Population Membrane Permeable-Phenotype (%) (HEK-293T; [1]): 2% | Population Mitochondria Different-Phenotype (%) (HEK-293T; [1]): 15% | Population Mitotic Cells (%) (HEK-293T; [1]): 54% and 43% | Population Normal (%) (HEK-293T; [1]): 94% | Population Pyknosed Nuclei (%) (HEK-293T; [1]): 8% and 9% | Population Tubulin-Different-Phenotype (%) (HEK-293T; [1]): 54% and 59% | Total Cell Count (HEK-293T; [1]): 775 and 598 | Population Apoptotic (%) (HEK-293T; [2]): 62% | Population Fragmented Nuclei (%) (HEK-293T; [2]): 3% and 4% | Population Healthy Nuclei (%) (HEK-293T; [2]): 78% and 80% | Population Hoechst High Intensity Objects (%) (HEK-293T; [2]): 7% | Population Membrane Permeable-Phenotype (%) (HEK-293T; [2]): 1% and 0% | Population Mitochondria Different-Phenotype (%) (HEK-293T; [2]): 25% and 20% | Population Mitotic Cells (%) (HEK-293T; [2]): 37% | Population Normal (%) (HEK-293T; [2]): 92% | Population Pyknosed Nuclei (%) (HEK-293T; [2]): 18% and 15% | Population Tubulin-Different-Phenotype (%) (HEK-293T; [2]): 66% and 60% | Total Cell Count (HEK-293T; [2]): 434 and 448 | Population Apoptotic (%) (HEK-293T; [3]): 49% and 36% | Population Fragmented Nuclei (%) (HEK-293T; [3]): 6% and 4% | Population Healthy Nuclei (%) (HEK-293T; [3]): 88%
